Results of several laboratories.
AMY2: Pancreatic alpha-amylase (AMY2, Sus scrofa, UniProt P00690)
SLC22A8: Organic anion transporter 3 (SLC22A8, Homo sapiens, UniProt Q8TCC7)
SIRT2: NAD-dependent protein deacetylase sirtuin-2 (SIRT2, Homo sapiens, UniProt Q8IXJ6)
RORC: Nuclear receptor ROR-gamma (RORC, Homo sapiens, UniProt P51449)
CDC7: Cell division cycle 7-related protein kinase (CDC7, Homo sapiens, UniProt O00311)
FRK: Tyrosine-protein kinase FRK (FRK, Homo sapiens, UniProt P42685)
polA: DNA polymerase I, thermostable (polA, Thermus aquaticus, UniProt P19821)
Maoa: Amine oxidase [flavin-containing] A (Maoa, Rattus norvegicus, UniProt P21396)

`O=C1Nc2ccc([N+](=O)[O-])cc2/C1=N/NS(=O)(=O)c1ccc(Cl)cc1` gave an IC50 of 4100 nM (AMY2; enzyme activity, inhibitor).
The IC50 of `O=C(O)CSc1nnc(Br)n1-c1ccc(C2CC2)c2ccccc12` is reported as 3500 nM (SLC22A8; transporter uptake, inhibitor, radiometric; 1 h, oocytes).
`CCCCCCCCCCCCNC(=S)NCCCC[C@H](NC(=O)OCc1ccccc1)C(=O)N[C@@H](C)C(=O)N[C@@H](CCCNC(=N)N)C(N)=O` gave an IC50 of 140 nM (SIRT2; enzyme activity, inhibitor).
For `COc1cccc(S(=O)(=O)N2CCc3ccc(OCc4c(F)cccc4Cl)cc32)c1`, the IC50 was 250 nM (RORC; ligand displacement, radioligand).
`Cc1cnc(-c2ccc(-c3ccc(NC(=O)Nc4c(F)cc(F)cc4F)cc3F)c3c2C(=O)NC3)[nH]1` gave an IC50 of 4.2 nM (Myosin-IIIb (MYO3B, Homo sapiens, UniProt Q8WXR4); enzyme activity, inhibitor).
For `CCn1c(-c2nc3cc(C(=O)N4CCC[C@@H](N)C4)cc(OC)c3n2C)cc2cccnc21`, the IC50 was greater than 15800 nM (Muscarinic acetylcholine receptor M2 (CHRM2, Homo sapiens, UniProt P08172); calcium signal, antagonist, fluorescence).
For `COc1ccc(S(=O)(=O)N/N=C2\C(=O)Nc3ccc(Cl)cc32)cc1`, the IC50 was 13100 nM (AMY2; enzyme activity, inhibitor).
With `O=S(=O)(c1cc(Cl)cc(Cl)c1)N1CCc2ccc(OCc3c(F)cccc3Cl)cc21` the IC50 was 340 nM (RORC; ligand displacement, radioligand).
With `CN(C(=O)n1cnc(-c2ccc[n+]([O-])c2)c1)C1CCCCC1` the IC50 was greater than 33300 nM (SLC22A8; transporter uptake, inhibitor; HEK293).
With `O=S(=O)(c1cccc(C(F)(F)F)c1)N1CCc2ccc(OCc3c(Cl)cccc3C(F)(F)F)cc21` the IC50 was 170 nM (RORC; ligand displacement, radioligand).
`COc1cc(N2CCN(C)CC2)ccc1Nc1ncc2c(n1)N(C)c1ccccc1C(=O)N2C` gave an IC50 of 16 nM (Serine/threonine-protein kinase DCLK1 (DCLK1, Homo sapiens, UniProt O15075); enzyme activity, inhibitor, mobility shift).
The IC50 of `CC(C)[C@@H](N)c1nc2cc(-c3ccncc3F)sc2c(=O)[nH]1` is reported as 1470 nM (CDC7; enzyme activity, inhibitor).
The IC50 of `Cc1nccc2c1c(=O)n(C)c1cc(OC[C@@H](N)CC(C)C)c(C#N)cc21` is reported as 60 nM (Cyclin-G-associated kinase (GAK, Homo sapiens, UniProt O14976); enzyme activity, inhibitor, radiometric).
`CNC(=O)c1cc2c(Oc3ccc(NC(=O)C4(C(=O)Nc5ccc(F)cc5)CC4)cc3)ccnc2cc1OC` has an IC50 of 13 nM (FRK; enzyme activity, inhibitor, radiometric).
The IC50 of `COC(=O)c1cc2ccc(O)cc2oc1=O` is reported as 129000 nM (polA; enzyme activity, inhibitor).
`COc1ccc2c(Oc3ccc4c(C(=O)Nc5ccccc5N)cccc4c3)ccnc2c1` gave an IC50 of greater than 500 nM (Tyrosine-protein kinase Fes/Fps (FES, Homo sapiens, UniProt P07332); enzyme activity, inhibitor).
For `CC/C=C\C/C=C\C/C=C\C/C=C\C/C=C\CCCC(=O)O`, the IC50 was greater than 100000 nM (polA; enzyme activity, inhibitor).
For `COc1cccnc1COc1ccc2c(c1)N(S(=O)(=O)c1cccc(C(F)(F)F)c1)CC2`, the IC50 was 85 nM (RORC; ligand displacement, radioligand).
With `CCCCCCCCCCCCCC(=S)NCCCC[C@H](NC(=O)OCc1ccccc1)C(=O)N[C@@H](Cc1c[nH]c2ccccc12)C(=O)NC(C)C` the IC50 was 1200 nM (SIRT2; enzyme activity, inhibitor).
`CC(C)C[C@H](NC(=O)[C@H](Cc1ccccc1)NC(=O)[C@@H](N)Cc1ccc(O)cc1)C(=O)N[C@@H](Cc1ccccc1)C(=O)N[C@@H](CCCNC(=N)N)C(=O)N1CCC[C@H]1C(=O)N[C@@H](CCCNC(=N)N)C(=O)N[C@@H](CC(N)=O)C(N)=O` has an IC50 of 0.38 nM (Neuromedin-U receptor 1 (Mus musculus, UniProt O55040); ligand displacement, radioligand).
`CC(=O)Oc1ccccc1C(=O)Nc1ncc([N+](=O)[O-])s1` has an IC50 of 154 nM (SLC22A8; transporter uptake, inhibitor).
With `N=C(CF)NCCCC[C@H](NC(=O)c1ccccc1)C(N)=O` the IC50 was 64400 nM (Protein-arginine deiminase type-3 (PADI3, Homo sapiens, UniProt Q9ULW8); enzyme activity, inhibitor).
`COc1cc2nccc(Oc3ccc(NC(=O)c4cc5c(n(-c6ccccc6)c4=O)CCCC5=O)nc3)c2cc1OC` gave an IC50 of greater than 100 nM (FRK; enzyme activity in cells, inhibitor, ATP luminescence).
The IC50 of `COc1oc(=O)c2cc(N)ccc2c1Cl` is reported as 1600 nM (Rhomboid protease GlpG (glpG, Escherichia coli, UniProt P09391); enzyme activity, inhibitor).
With `CC(C)[C@H](N)c1nc2cc(-c3ccnc(Cl)c3)sc2c(=O)[nH]1` the IC50 was 2200 nM (CDC7; enzyme activity, inhibitor).
`CCCCCCCCCCCCNC(=S)NCCCC[C@H](NC(=O)OCc1ccccc1)C(=O)N[C@@H](Cc1c[nH]c2ccccc12)C(=O)N[C@@H](CCNC(=N)N)C(N)=O` gave an IC50 of 160 nM (SIRT2; enzyme activity, inhibitor).
`CCn1ncc2c1-c1cnc(N)c(c1)O[C@H](C)c1cc(F)ccc1-c1nn(C)nc1C2` has an IC50 of 24 nM (Tyrosine-protein kinase Fer (FER, Homo sapiens, UniProt P16591); enzyme activity, inhibitor, radiometric).
For `COc1cc(C=Cc2cc(-c3ccccc3)nc(O)n2)ccc1O`, the IC50 was 23700 nM (AMY2; enzyme activity, inhibitor, absorbance).
For `CCCCCCCCCCCCNC(=O)NCCCC[C@H](NS(C)(=O)=O)C(=O)N[C@H](C)C(=O)N[C@@H](CCCNC(=N)N)C(N)=O`, the IC50 was 750 nM (SIRT2; enzyme activity, inhibitor).
The IC50 of `Cc1cccc(Br)c1COc1ccc2c(c1)N(S(=O)(=O)c1cccc(C(F)(F)F)c1)CC2` is reported as 160 nM (RORC; ligand displacement, radioligand).
The IC50 of `C=C(CC)C(=O)c1ccc(OCC(=O)O)c(Cl)c1Cl` is reported as 662 nM (SLC22A8; transporter uptake, inhibitor).
With `O=S(=O)(c1cccc(C(F)(F)F)c1)N1c2cc(OCc3c(F)cccc3Cl)ccc2CC1C(F)(F)F` (centres unmarked) the IC50 was 190 nM (RORC; ligand displacement, radioligand).
The IC50 of `CN1CCN(c2ccnc(C(=O)N3CCC[C@H](C(=O)Nc4cccc(-c5ccc(C(N)=O)cc5)c4)C3)c2)CC1` is reported as greater than 100000 nM (Histone lysine demethylase PHF8, PHD (PHF8, Homo sapiens, UniProt Q9UPP1); cell-free assay, inhibitor, TR-FRET).
The IC50 of `O=C1Nc2ccc([N+](=O)[O-])cc2/C1=N/NS(=O)(=O)c1cc(Cl)cc(Cl)c1O` is reported as 1300 nM (AMY2; enzyme activity, inhibitor).
`CCCCCCCCCCCCNC(=S)NCCCC[C@H](NS(C)(=O)=O)C(=O)N[C@H](C)C(=O)N[C@@H](CCCNC(=N)N)C(=O)N1CCOCC1` has an IC50 of 90 nM (SIRT2; enzyme activity, inhibitor).
With `CC1Cc2ccc(OCc3c(F)cccc3Cl)cc2N1S(=O)(=O)c1cccc(C(F)(F)F)c1` (centres unmarked) the IC50 was 380 nM (RORC; ligand displacement, radioligand).
For `CCCCCCCCCCCCCCCCCC(=O)Oc1ccc2ccc(=O)oc2c1`, the IC50 was greater than 200000 nM (polA; enzyme activity, inhibitor).
`O=S(=O)(c1cccc(C(F)(F)F)c1)N1CCc2ccc(OCc3c(Cl)cncc3C(F)(F)F)cc21` gave an IC50 of 190 nM (RORC; ligand displacement, radioligand).
The IC50 of `OC[C@@H]1[C@@H](O)[C@H](O)[C@@H](O)[C@@H]2O[C@H]12` is reported as 5350 nM (Beta-glucosidase (GBA2, Homo sapiens, UniProt Q9HCG7); enzyme activity, inhibitor; pH 8, lysate).
With `CC(C)[C@H](N)c1nc2cc(-c3ccnnc3)sc2c(=O)[nH]1` the IC50 was 3930 nM (CDC7; enzyme activity, inhibitor).
The IC50 of `CC(=NN=C1CS(=O)(=O)N(C)c2ccccc21)c1cc(Cl)sc1Cl` is reported as 2480 nM (Maoa; enzyme activity, inhibitor, fluorescence).
For `O=C(O)CNC(=O)C(=O)O`, the IC50 was 34000 nM (Lysine-specific demethylase 4D (KDM4D, Homo sapiens, UniProt Q6B0I6); enzyme activity, inhibitor, AlphaScreen).
With `CCCCCCCCCCCCNC(=S)NCCCC[C@H](NC(=O)OCc1ccccc1)C(=O)N[C@@H](Cc1c[nH]c2ccccc12)C(=O)N[C@@H](CCCCNC(=N)N)C(N)=O` the IC50 was 210 nM (SIRT2; enzyme activity, inhibitor).
The IC50 of `CC(=NN=C1CS(=O)(=O)N(C)c2ccccc21)c1ccc(C)s1` is reported as 1270 nM (Maoa; enzyme activity, inhibitor, fluorescence).
